Measured values reported in ChEMBL document CHEMBL1147862, “Studies on synthesis and pharmacological activities of 3,6-disubstituted-1,2,4-triazolo[3,4-b]-1,3,4-thiadiazoles and their dihydro analogues” (2007).

Tests used:
Format in all cases: functional
[1] = tested on: Mus musculus; test: Analgesic activity in Swiss mouse assessed as increase in reaction time at 20 mg/kg, po after 30 mins by Eddy's hot plate technique
Summary of the method: (§1)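 Swiss mice of either sex, 25–35 g, placed one at a time on a hot plate held at 55 °C. End point is paw licking or jumping, whichever comes first, with a 15 s cut-off to avoid paw injury. Reaction time is recorded and reported as percent increase in reaction time.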

[2] = tested on: Mus musculus; test: Analgesic activity in Swiss mouse assessed as increase in reaction time at 20 mg/kg, po after 60 mins by Eddy's hot plate technique; summary of the method: as §1
[3] = tested on: Mus musculus; test: Analgesic activity in Swiss mouse assessed as increase in reaction time at 20 mg/kg, po after 90 mins by Eddy's hot plate technique; summary of the method: as §1
[4] = tested on: Candida albicans; test: Antifungal activity against Candida albicans at 10 ug/ml by paper disc method; conditions: read-out: IZ
[5] = tested on: Candida albicans; test: Antifungal activity against Candida albicans at 20 ug/ml by paper disc method; conditions: read-out: IZ
[6] = tested on: Candida albicans; test: Antifungal activity against Candida albicans at 30 ug/ml by paper disc method; conditions: read-out: IZ
[7] = tested on: Aspergillus niger; test: Antifungal activity against Aspergillus niger at 10 ug/ml by paper disc method; conditions: read-out: IZ
[8] = tested on: Aspergillus niger; test: Antifungal activity against Aspergillus niger at 20 ug/ml by paper disc method; conditions: read-out: IZ
[9] = tested on: Aspergillus niger; test: Antifungal activity against Aspergillus niger at 30 ug/ml by paper disc method; conditions: read-out: IZ
[10] = tested on: Escherichia coli; test: Antibacterial activity against Escherichia coli at 10 ug/ml by agar plate diffusion technique; conditions: read-out: IZ
[11] = tested on: Escherichia coli; test: Antibacterial activity against Escherichia coli at 20 ug/ml by agar plate diffusion technique; conditions: read-out: IZ
[12] = tested on: Escherichia coli; test: Antibacterial activity against Escherichia coli at 30 ug/ml by agar plate diffusion technique; conditions: read-out: IZ
[13] = tested on: Pseudomonas aeruginosa; test: Antibacterial activity against Pseudomonas aeruginosa at 10 ug/ml by agar plate diffusion technique; conditions: read-out: IZ
[14] = tested on: Pseudomonas aeruginosa; test: Antibacterial activity against Pseudomonas aeruginosa at 20 ug/ml by agar plate diffusion technique; conditions: read-out: IZ
[15] = tested on: Pseudomonas aeruginosa; test: Antibacterial activity against Pseudomonas aeruginosa at 30 ug/ml by agar plate diffusion technique; conditions: read-out: IZ
[16] = tested on: Bacillus subtilis; test: Antibacterial activity against Bacillus subtilis at 10 ug/ml by agar plate diffusion technique; conditions: read-out: IZ
[17] = tested on: Bacillus subtilis; test: Antibacterial activity against Bacillus subtilis at 20 ug/ml by agar plate diffusion technique; conditions: read-out: IZ
[18] = tested on: Bacillus subtilis; test: Antibacterial activity against Bacillus subtilis at 30 ug/ml by agar plate diffusion technique; conditions: read-out: IZ
[19] = tested on: Staphylococcus aureus; test: Antibacterial activity against Staphylococcus aureus at 10 ug/ml by agar plate diffusion technique; conditions: read-out: IZ
[20] = tested on: Staphylococcus aureus; test: Antibacterial activity against Staphylococcus aureus at 20 ug/ml by agar plate diffusion technique; conditions: read-out: IZ
[21] = tested on: Staphylococcus aureus; test: Antibacterial activity against Staphylococcus aureus at 30 ug/ml by agar plate diffusion technique; conditions: read-out: IZ
[22] = tested on: Rattus norvegicus; test: Antiinflammatory activity in Wistar Albino rat assessed as inhibition of carrageenan-induced paw oedema at 20 mg/kg after 1 hr relative to control
Summary of the method: (§2)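 Wistar albino rats, 150–200 g, six per group, dosed orally with a 20 mg/kg suspension; control gets 0.1 ml 1% gum acacia. After 30 min, 0.1 ml 1% carrageenan in saline is injected subplantar into the right hind paw. Paw volume is read by plethysmograph at 0–4 h. Inhibition = 100(1 − Vtest/Vcontrol) on mean volume increase.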

[23] = tested on: Rattus norvegicus; test: Antiinflammatory activity in Wistar Albino rat assessed as inhibition of carrageenan-induced paw oedema at 20 mg/kg after 2 hrs relative to control; summary of the method: as §2
[24] = tested on: Rattus norvegicus; test: Antiinflammatory activity in Wistar Albino rat assessed as inhibition of carrageenan-induced paw oedema at 20 mg/kg after 3 hrs relative to control; summary of the method: as §2
[25] = tested on: Rattus norvegicus; test: Antiinflammatory activity in Wistar Albino rat assessed as inhibition of carrageenan-induced paw oedema at 20 mg/kg after 4 hrs relative to control; summary of the method: as §2

| Compound | Activity [1] [%] | Activity [2] [%] | Activity [3] [%] | zone of inhibition at 10 µg/mL [4] [mm] | zone of inhibition at 20 µg/mL [5] [mm] | zone of inhibition at 30 µg/mL [6] [mm] | zone of inhibition at 10 µg/mL [7] [mm] | zone of inhibition at 20 µg/mL [8] [mm] | zone of inhibition at 30 µg/mL [9] [mm] | zone of inhibition at 10 µg/mL [10] [mm] | zone of inhibition at 20 µg/mL [11] [mm] | zone of inhibition at 30 µg/mL [12] [mm] | zone of inhibition at 10 µg/mL [13] [mm] | zone of inhibition at 20 µg/mL [14] [mm] | zone of inhibition at 30 µg/mL [15] [mm] | zone of inhibition at 10 µg/mL [16] [mm] | zone of inhibition at 20 µg/mL [17] [mm] | zone of inhibition at 30 µg/mL [18] [mm] | zone of inhibition at 10 µg/mL [19] [mm] | zone of inhibition at 20 µg/mL [20] [mm] | other results |
| --- | --- | --- | --- | --- | --- | --- | --- | --- | --- | --- | --- | --- | --- | --- | --- | --- | --- | --- | --- | --- | --- |
| COc1ccc(Cl)c(-c2nnc3sc(Cc4c(C)[nH]c5ccc(OC)cc45)nn23)c1 | 19.48 | 28.54 | 35.24 | 4.35 | 8.72 | 11.7 | 4.56 | 8.24 | 12.3 | 4.26 | 7.28 | 12.3 | 4.15 | 7.92 | 12.4 | 4.12 | 7.18 | 11.9 | 4.17 | 8.12 | zone of inhibition at 30 µg/mL [21]: 12.1 mm; inhibition in vivo at 20 mg/kg [22]: 11.3%; inhibition in vivo at 20 mg/kg [23]: 20%; inhibition in vivo at 20 mg/kg [24]: 26.1%; inhibition in vivo at 20 mg/kg [25]: 32.7% |
| Cc1occc1-c1nnc2n1NC(c1ccco1)S2 (stereo not given) | 5.68 | 15.18 | 26.14 | 5.41 | 11 | 14.8 | 5.21 | 8.12 | 14.2 | 4.82 | 8.04 | 15.2 | 6.67 | 12.3 | 17.7 | 5.33 | 10.7 | 11.3 | 6.67 | 12.3 | zone of inhibition at 30 µg/mL [21]: 13.3 mm; inhibition in vivo at 20 mg/kg [22]: 16.4%; inhibition in vivo at 20 mg/kg [23]: 21.6%; inhibition in vivo at 20 mg/kg [24]: 24.1%; inhibition in vivo at 20 mg/kg [25]: 25.9% |
| COc1ccc(Cl)c(-c2nnc3sc(-c4ccnc(Cl)c4)nn23)c1 | 7.14 | 17.45 | 23 | 7.14 | 13.7 | 19.3 | 6.64 | 11.8 | 18.4 | 6.39 | 12.2 | 19.2 | 7.02 | 12.5 | 19.1 | 7.12 | 13.8 | 18.6 | 6.98 | 13.7 | zone of inhibition at 30 µg/mL [21]: 18.6 mm; inhibition in vivo at 20 mg/kg [22]: 14.4%; inhibition in vivo at 20 mg/kg [23]: 20.1%; inhibition in vivo at 20 mg/kg [24]: 23.5%; inhibition in vivo at 20 mg/kg [25]: 27.2% |
| COc1ccc(Cc2nnc3n2NC(c2ccc[nH]2)S3)cc1OC (stereo not given) | 7.6 | 12.65 | 21.06 | 4.7 | 8.12 | 13.1 | 4.68 | 9.12 | 12.2 | 4.48 | 7.18 | 14.2 | 7.33 | 11.7 | 13.3 | 4.32 | 8.32 | 12 | 4.02 | 7.64 | zone of inhibition at 30 µg/mL [21]: 10.6 mm; inhibition in vivo at 20 mg/kg [22]: 13.2%; inhibition in vivo at 20 mg/kg [23]: 15.9%; inhibition in vivo at 20 mg/kg [24]: 17.7%; inhibition in vivo at 20 mg/kg [25]: 21.5% |
